# Assay results published in ChEMBL document CHEMBL3091373, “Phenylspirodrimanes with anti-HIV activity from the sponge-derived fungus Stachybotrys chartarum MXH-X73” (J Nat Prod, 2013).
# What was measured:
# HEK-293T = test: Cytotoxicity against human 293T cells at 10 uM after 48 hrs; type: cell-based
# How it was run: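 293T cells at the anti-HIV assay culture conditions (seeded 6 × 10^4 cells/well the day before), compound in DMSO incubated 48 h without virus; viability read with a cell proliferation assay kit.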
# [1] = tested on: Human immunodeficiency virus 1; test: Antiviral activity against wild-type HIV-1 infected in HEK293T cells co-transfected with VSVG protein assessed as time required for 50% failure of viral replication at 10 uM by luciferase reporter gene assay; type: functional, HEK-293T
# How it was run: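 Time-of-addition run: HEK 293T cells seeded 6 × 10^4/well, held overnight at 37 °C, then infected with VSVG/HIV-wt pseudoparticles (t = 0 at particle addition). Compounds added at a final 10 μM at 0, 2, 4, 6, 8, 10, 12, 14 or 16 h. Cells lysed 48 h post-infection and luciferase activity measured.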
# [2] = tested on: Human immunodeficiency virus 1; test: Antiviral activity against HIV-1 expressing reverse transcriptase K103N/G190A double mutant infected in human 293T cells co-transfected with VSVG protein assessed as inhibition of viral-replication incubated 15 mins prior to viral-infection measured after 48 hrs by luciferase reporter gene assay; type: functional, organism-based; settings: Human immunodeficiency virus 1, HEK-293T
# How it was run: (§1)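 VSV-G-pseudotyped single-cycle HIV made by Ca3(PO4)2 co-transfection of 293T cells with env-deficient pNL4-3.luc.R-E- (wild-type or RT mutant) vector; medium changed 16 h post-transfection, supernatant harvested at 48 h, filtered, diluted to 0.2 ng p24/mL. Target 293T cells seeded 6 × 10^4/well the day before; compounds in DMSO added 15 min pre-infection; luciferase of lysates read 48 h post-infection.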
# [3] = tested on: Human immunodeficiency virus 1; test: Antiviral activity against wild-type HIV-1 infected in human 293T cells co-transfected with VSVG protein assessed as inhibition of viral-replication incubated 15 mins prior to viral-infection measured after 48 hrs by luciferase reporter gene assay; type: functional, organism-based; settings: Human immunodeficiency virus 1, HEK-293T; how it was run: as §1
# [4] = tested on: Human immunodeficiency virus 1; test: Antiviral activity against HIV-1 expressing reverse transcriptase L100I/K103N double mutant infected in human 293T cells co-transfected with VSVG protein assessed as inhibition of viral-replication incubated 15 mins prior to viral-infection measured after 48 hrs by luciferase reporter gene assay; type: functional, organism-based; settings: Human immunodeficiency virus 1, HEK-293T; how it was run: as §1
# [5] = tested on: Human immunodeficiency virus 1; test: Antiviral activity against HIV-1 expressing reverse transcriptase K103N mutant infected in human 293T cells co-transfected with VSVG protein assessed as inhibition of viral-replication incubated 15 mins prior to viral-infection measured after 48 hrs by luciferase reporter gene assay; type: functional, organism-based; settings: Human immunodeficiency virus 1, HEK-293T; how it was run: as §1
# [6] = tested on: Human immunodeficiency virus 1; test: Antiviral activity against HIV-1 expressing reverse transcriptase K103N/V108I double mutant infected in human 293T cells co-transfected with VSVG protein assessed as inhibition of viral-replication incubated 15 mins prior to viral-infection measured after 48 hrs by luciferase reporter gene assay; type: functional, organism-based; settings: Human immunodeficiency virus 1, HEK-293T; how it was run: as §1
# [7] = tested on: Human immunodeficiency virus 1; test: Antiviral activity against HIV-1 expressing reverse transcriptase K103N/P225H double mutant infected in human 293T cells co-transfected with VSVG protein assessed as inhibition of viral-replication incubated 15 mins prior to viral-infection measured after 48 hrs by luciferase reporter gene assay; type: functional, organism-based; settings: Human immunodeficiency virus 1, HEK-293T; how it was run: as §1
# [8] = tested on: Human immunodeficiency virus 1; test: Ratio of EC50 for HIV-1 expressing reverse transcriptase K103N/V108I double mutant to EC50 for wild-type HIV-1; type: functional
# How it was run: (§2)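 Fold change, computed as the EC50 against each VSV-G-pseudotyped NNRTI-resistant RT-mutant HIV-1 divided by the EC50 against wild-type pseudovirus. Both EC50s come from the 293T single-cycle luciferase infection assay, with compound added 15 min before infection and read at 48 h.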
# [9] = tested on: Human immunodeficiency virus 1; test: Ratio of EC50 for HIV-1 expressing reverse transcriptase L100I/K103N double mutant to EC50 for wild-type HIV-1; type: functional; how it was run: as §2
# [10] = tested on: Human immunodeficiency virus 1; test: Ratio of EC50 for HIV-1 expressing reverse transcriptase K103N/P225H double mutant to EC50 for wild-type HIV-1; type: functional; how it was run: as §2
# [11] = target: Human immunodeficiency virus type 1 reverse transcriptase (Human immunodeficiency virus 1, UniProt Q72547); test: (§3) Inhibition of HIV-1 reverse transcriptase after 1 hr by spectrophotometry
# How it was run: (§4)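 RNA-dependent DNA polymerase activity. Started with reverse transcriptase, 1 h at 37 °C. Product captured on streptavidin plate 1 h at 37 °C, TMB 15 min, stopped with H2SO4, OD450. Dose-response EC50.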
# [12] = target: Human immunodeficiency virus type 1 reverse transcriptase (Human immunodeficiency virus 1) (UniProt Q72547); test: as §3; how it was run: as §4
# [13] = tested on: Human immunodeficiency virus 1; test: Ratio of EC50 for HIV-1 expressing reverse transcriptase K103N/G190A double mutant to EC50 for wild-type HIV-1; type: functional; how it was run: as §2
# [14] = tested on: Human immunodeficiency virus 1; test: Ratio of EC50 for HIV-1 expressing reverse transcriptase K103N mutant to EC50 for wild-type HIV-1; type: functional; how it was run: as §2
smiles,measurement,setting,value
Cc1cc(O)c2c(c1C=O)O[C@]1(C2)[C@H](C)CC[C@H]2C(C)(C)[C@H](O)CC[C@@]21C,Activity,HEK-293T,Non-toxic
Cc1nnc(C(=O)NC(C)(C)c2nc(C(=O)NCc3ccc(F)cc3)c(O)c(=O)n2C)o1,Time,[1],17.78 h
C[C@@H]1CC[C@H]2C(C)(C)[C@H](O)C(O)C[C@]2(C)[C@@]12Cc1c(O)cc(CO)c(C=O)c1O2 (some centres undefined),Activity,HEK-293T,Non-toxic
C[C@@H]1CC[C@H]2C(C)(C)[C@H](O)[C@H](O)C[C@]2(C)[C@@]12Cc1c(O)cc(CO[C@H]3O[C@H](CO)[C@@H](O)[C@H](O)[C@H]3O)c(C=O)c1O2,Activity,HEK-293T,Non-toxic
COC(=O)[C@H](CCC(=O)O)N1Cc2c(cc(O)c3c2O[C@]2(C3)[C@H](C)CC[C@H]3C(C)(C)[C@H](O)CC[C@@]32C)C1=O,Activity,HEK-293T,Non-toxic
O=C1Nc2ccc(Cl)cc2[C@@](C#CC2CC2)(C(F)(F)F)O1 [EFAVIRENZ],Time,[1],13.06 h
Cc1cn([C@H]2C[C@H](N=[N+]=[N-])[C@@H](CO)O2)c(=O)[nH]c1=O [ZIDOVUDINE],Time,[1],11.59 h
Cc1ccnc2c1NC(=O)c1cccnc1N2C1CC1 [NEVIRAPINE],EC50,[2],51.9 µM
same,EC50,[3],0.023 µM
same,EC50,[4],3.3 µM
same,EC50,[5],2.3 µM
same,EC50,[6],7.5 µM
same,EC50,[7],23.3 µM
C[C@@H]1CC[C@H]2C(C)(C)[C@H](O)CC[C@]2(C)[C@@]12Cc1c(O)cc3c(c1O2)CN([C@@H](CCC(=O)O)C(=O)O)C3=O,Activity,HEK-293T,Non-toxic
C[C@@H]1CC[C@H]2C(C)(C)[C@H](O)CC[C@]2(C)[C@@]12Cc1c(O)cc(CO)c(C=O)c1O2,Activity,HEK-293T,Non-toxic
C[C@@H]1CC[C@H]2C(C)(C)[C@H](O)CC[C@]2(C)[C@@]12Cc1c(O)cc3c(c1O2)CN(CCCCCN1Cc2c(cc(O)c4c2O[C@]2(C4)[C@H](C)CC[C@H]4C(C)(C)[C@H](O)CC[C@@]42C)C1=O)C3=O,Activity,HEK-293T,Non-toxic
CC(=O)CN1Cc2c(cc(O)c3c2O[C@]2(C3)[C@H](C)CC[C@H]3C(C)(C)[C@H](O)CC[C@@]32C)C1=O,Ratio EC50,[8],1.6
same,Ratio EC50,[9],2.8
same,EC50,[2],14.2 µM
same,EC50,[3],8.4 µM
same,Ratio EC50,[10],0.7
same,EC50,[4],23.8 µM
same,Time,[1],12.66 h
same,EC50,[5],7 µM
same,EC50,[11],50 µM
same,inhibition,[12],Dose-dependent effect
same,EC50,[6],13.3 µM
same,EC50,[7],6.2 µM
same,Activity,HEK-293T,Non-toxic
same,Ratio EC50,[13],1.7
same,Ratio EC50,[14],0.8
C[C@@H]1CC[C@H]2C(C)(C)[C@H](O)CC[C@]2(C)[C@@]12Cc1c(O)cc3c(c1O2)CN(CCCCN1Cc2c(cc(O)c4c2O[C@]2(C4)[C@H](C)CC[C@H]4C(C)(C)[C@H](O)CC[C@@]42C)C1=O)C3=O,Activity,HEK-293T,Non-toxic
C[C@@H]1CC[C@H]2C(C)(C)[C@H](O)CC[C@]2(C)[C@@]12Cc1c(O)cc(CO[C@H]3O[C@H](CO)[C@@H](O)[C@H](O)[C@H]3O)c(C=O)c1O2,Activity,HEK-293T,Non-toxic
COC(=O)CC[C@@H](C(=O)O)N1Cc2c(cc(O)c3c2O[C@]2(C3)[C@H](C)CC[C@H]3C(C)(C)[C@H](O)CC[C@@]32C)C1=O,Activity,HEK-293T,Non-toxic
